Test results published in ChEMBL document CHEMBL1629633, “Prevalence of sulfonamide resistance genes in bacterial isolates from manured agricultural soils and pig slurry in the United Kingdom” (2009).

Key:
Assay type in all cases: functional
[1] = system: Psychrobacter frigidicola; assay: Antimicrobial activity against Psychrobacter frigidicola isolate C712 harboring sul1 to sul3 genes by agar dilution method
In short: (§1)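 Agar dilution on Iso-Sensitest agar for MICs and resistance breakpoints. Each isolate's inoculum (100 μl) was adjusted to OD600 0.4. Isolates came from soil cores of a field given pig slurry, or from the pig slurry itself. They were picked from nonselective or antibiotic plates incubated aerobically at 28°C, purified by restreaking, checked for sul genes by PCR and identified by 16S rRNA sequencing.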

[2] = system: Acinetobacter lwoffii; assay: Antimicrobial activity against Acinetobacter lwoffii isolate C15 harboring sul1 to sul3 genes by agar dilution method; in short: as §1
[3] = system: Acinetobacter lwoffii; assay: Antimicrobial activity against Acinetobacter lwoffii isolate C3 harboring sul1 to sul3 genes by agar dilution method; in short: as §1
[4] = system: Shigella flexneri; assay: Antimicrobial activity against Shigella flexneri isolate C506 harboring sul1 to sul3 genes by agar dilution method
In short: (§2)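 Isolates were recovered from manured clay soil or pig slurry on Iso-Sensitest agar at 28°C. sul genes were detected by PCR, and identity was assigned by ~800 bp 16S rRNA sequencing. MICs and resistance breakpoints were found by agar dilution on Iso-Sensitest agar, with each inoculum (100 μl) adjusted to OD600 0.4.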

[5] = system: Acinetobacter rhizosphaerae; assay: Antimicrobial activity against Acinetobacter rhizosphaerae isolate C44 harboring sul1 to sul3 genes by agar dilution method; in short: as §1
[6] = Antimicrobial activity against Psychrobacter sp. DY9-2 isolate C711 harboring sul1 to sul3 genes by agar dilution method; in short: as §2
[7] = Antimicrobial activity against Psychrobacter ikaite isolate C713 harboring sul1 to sul3 genes by agar dilution method; in short: as §2
[8] = system: Aerococcus viridans; assay: Antimicrobial activity against Aerococcus viridans isolate PGS21 harboring sul1 to sul3 genes by agar dilution method; in short: as §1
[9] = system: Aerococcus viridans; assay: Antimicrobial activity against Aerococcus viridans isolate PGS22 harboring sul1 to sul3 genes by agar dilution method; in short: as §1
[10] = system: Pseudomonas putida; assay: Antimicrobial activity against Pseudomonas putida isolate C231 harboring sul1 to sul3 genes by agar dilution method; in short: as §1
[11] = Antimicrobial activity against Acinetobacter sp. An9 isolate PGS49 harboring sul1 to sul3 genes by agar dilution method; in short: as §1
[12] = system: Acinetobacter baumannii; assay: Antimicrobial activity against Acinetobacter baumannii isolate C442 harboring sul1 to sul3 genes by agar dilution method; in short: as §1
[13] = system: Pseudomonas lini; assay: Antimicrobial activity against Pseudomonas lini isolate C701 harboring sul1 to sul3 genes by agar dilution method; in short: as §1
[14] = Antimicrobial activity against Acinetobacter sp. N2 isolate C439 harboring sul1 to sul3 genes by agar dilution method; in short: as §1
[15] = system: Acinetobacter lwoffii; assay: Antimicrobial activity against Acinetobacter lwoffii isolate C141 harboring sul1 to sul3 genes by agar dilution method; in short: as §1
[16] = system: Lysinibacillus sphaericus; assay: Antimicrobial activity against Bacillus sphaericus isolate C237 harboring sul1 to sul3 genes by agar dilution method; in short: as §1
[17] = system: Bacillus psychrodurans; assay: Antimicrobial activity against Bacillus psychrodurans isolate C328 harboring sul1 to sul3 genes by agar dilution method; details: Psychrobacillus psychrodurans; in short: as §1
[18] = system: Acinetobacter lwoffii; assay: Antimicrobial activity against Acinetobacter lwoffii isolate C37 harboring sul1 to sul3 genes by agar dilution method; in short: as §1
[19] = system: Acinetobacter calcoaceticus; assay: Antimicrobial activity against Acinetobacter calcoaceticus isolate C35 harboring sul1 to sul3 genes by agar dilution method; in short: as §1
[20] = system: Arthrobacter arilaitensis; assay: Antimicrobial activity against Arthrobacter arilaitensis isolate C361 harboring sul1 to sul3 genes by agar dilution method; details: Glutamicibacter arilaitensis; in short: as §1
[21] = system: Acinetobacter lwoffii; assay: Antimicrobial activity against Acinetobacter lwoffii isolate PGS47 harboring sul1 to sul3 genes by agar dilution method; in short: as §1
[22] = system: Acinetobacter calcoaceticus; assay: Antimicrobial activity against Acinetobacter calcoaceticus isolate C36 harboring sul1 to sul3 genes by agar dilution method; in short: as §1
[23] = system: Providencia stuartii; assay: Antimicrobial activity against Providencia stuartii isolate C167 harboring sul1 to sul3 genes by agar dilution method; in short: as §1
[24] = Antimicrobial activity against Psychrobacter ikaite isolate C410 harboring sul1 to sul3 genes by agar dilution method; in short: as §2
[25] = system: Stenotrophomonas maltophilia; assay: Antimicrobial activity against Stenotrophomonas maltophilia isolate C422 harboring sul1 to sul3 genes by agar dilution method; in short: as §2
[26] = system: Enterococcus hirae; assay: Antimicrobial activity against Enterococcus hirae isolate PGS48 harboring sul1 to sul3 genes by agar dilution method; in short: as §1
[27] = system: Pseudomonas fluorescens; assay: Antimicrobial activity against Pseudomonas fluorescens isolate C131 harboring sul1 to sul3 genes by agar dilution method; in short: as §1
[28] = system: Acinetobacter lwoffii; assay: Antimicrobial activity against Acinetobacter lwoffii isolate C2 harboring sul1 to sul3 genes by agar dilution method; in short: as §1
[29] = system: Pseudomonas borealis; assay: Antimicrobial activity against Pseudomonas borealis isolate C5 harboring sul1 to sul3 genes by agar dilution method; in short: as §1
[30] = Antimicrobial activity against Psychrobacter ikaite isolate C20 harboring sul1 to sul3 genes by agar dilution method; in short: as §2
[31] = system: Enterococcus sulfureus; assay: Antimicrobial activity against Enterococcus sulfureus isolate PGS61 harboring sul1 to sul3 genes by agar dilution method; in short: as §1

Measured: MIC

Nc1ccc(S(=O)(=O)Nc2ccc(Cl)nn2)cc1 [SULFACHLORPYRIDAZINE]
16 mg/L: [11] | [14] | [21] | [24]
1 mg/L: [3] | [13] | [16] | [25]
5 mg/L: [2] | [5] | [20] | [28] | [30]
32 mg/L: [8] | [27] | [29]
6 mg/L: [15] | [23]
4 mg/L: [26] | [31]
8 mg/L: all other assays above
